Compound activity from PubChem BioAssay.
S1P3 ag – agonists of human S1P3 receptor; activation, % at 4.5 µM; 60,000 compounds, 0.1% hits; S1P3 NFAT-BLA reporter cells, agonism, FRET ratio; relative to 1 µM S1P, basal subtracted; AID 373; Q99500;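 active = activation above the screen-wide mean plus 3 SD, cut at about 4.5% in these data, passing the limit was not always enough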
Target sequence (Q99500 whole entry, looked up): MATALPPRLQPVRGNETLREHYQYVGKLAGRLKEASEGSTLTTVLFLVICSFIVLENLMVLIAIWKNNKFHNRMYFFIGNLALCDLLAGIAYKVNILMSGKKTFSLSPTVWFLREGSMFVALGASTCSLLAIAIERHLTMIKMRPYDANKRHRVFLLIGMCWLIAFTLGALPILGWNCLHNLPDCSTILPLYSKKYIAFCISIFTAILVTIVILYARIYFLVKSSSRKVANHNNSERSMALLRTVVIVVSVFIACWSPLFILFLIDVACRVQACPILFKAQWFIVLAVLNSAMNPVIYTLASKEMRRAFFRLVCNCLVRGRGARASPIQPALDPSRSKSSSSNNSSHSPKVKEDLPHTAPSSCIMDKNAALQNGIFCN
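material = human S1P3 NFAT-BLA reporter CHO cells | schedule = 4 h compound at 37 °C, 2 h substrate at RT | measured by = fluorescent BLA substrate, ex 405 nm, em 460/535 nm ratio | controls = 1 µM S1P reference | replication = primary once, confirmation triplicate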
5HT1E ag – 5-HT1E (human) receptor agonism; activation, % at 6 µM; P28566; CHO 5-HT1E Ga15 NFAT-bla reporter, FRET; 0% DMSO wells, 100% control agonist wells; 65,000 compounds, 0.69% hits;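 active = activation above a set limit, the screen-wide mean activation plus 3 SD, cut at about 8.5% in these data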;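 note: 100% = positive control agonist at 1 µM giving full maximal response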
5-HT1A blocker – blocks the human serotonin 5-HT1a receptor. P08908. CHO 5-HT1a Ga15 NFAT-bla reporter, antagonist mode. inhibition, % at 10 µM. AID 612. 62,000 compounds, 0.68% hits;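 active = inhibition above the mean of all tested compounds plus 3 SD, cut at about 43% in these data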;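 note: receptor stimulated by 5-CT agonist at 100 nM near EC80; beta-lactamase reporter measured by ratiometric fluorescence of a cleavable substrate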
5HT1E antag – 5-HT1E (human) receptor antagonism. 65,000 compounds, 0.99% hits. inhibition, % at 6 µM. AID 571. P28566. CHO 5-HT1E Ga15 NFAT-bla reporter, FRET, antagonist;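 active = inhibition above a set limit, the mean inhibition across every tested compound plus 3 SD, cut at about 29% in these data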;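 note: signal is the 460 over 535 nm emission ratio of beta-lactamase substrate; 0% = agonist plus DMSO wells and 100% = wells without agonist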
HTR1A agonist – activates the human 5-HT1a serotonin receptor | CHO 5-HT1a Ga15 NFAT-bla reporter, FRET ratio; 0% basal, 100% maximal reference agonist | 65,000 compounds, 0.56% hits | P08908 | activation, % at 10 µM;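 active = activation above the screen-wide mean activation plus 3 SD, cut at about 19% in these data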;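 note: 0% = DMSO wells and 100% = 5-CT at EC100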
S1P1 ag-PAM – agonists and agonism potentiators of human S1P1 receptor | P21453 | S1P1 CRE-bla cells, forskolin, beta-lactamase FRET, potentiator mode; S1P1 agonist co-added at EC20, 2 nM; 100% = saturating reference agonist, 0% = basal | activation, % at 9.5 µM | 56,000 compounds, 0.57% hits | AID 449;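 active = activation above a cutoff set at the mean activation of all tested compounds plus 3 SD, cut at about 54% in these data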;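 note: forskolin at 4 µM as EC80 and the EC20 agonist is SEW2871; 100% = SEW2871 at its EC100 plus forskolin at EC80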
Starred values were filed as active, the others as inactive; . = no result given. Most compounds without a hit are left out; they make up all but 2.9% or so of the library.

SMILES	S1P3 ag	5HT1E ag	5-HT1A blocker	5HT1E antag	HTR1A agonist	S1P1 ag-PAM
CC[C@@H](C)[C@H](NC(=O)OC(C)(C)C)c1nnc(S(=O)(=O)Cc2cc(C)ccc2C)o1	-2	0	57*	35*	1	25
COc1ccc(S(=O)(=O)Nc2ccc3c(c2)OCCO3)cc1Cl	-1	0	10	4	0	18
COc1ccccc1CC(=O)Nc1ccc(O)cc1C(=O)O	0	1	-10	-10	1	.
CCOC(=O)CSc1nnc([C@H](Cc2ccccc2)NC(=O)OC(C)(C)C)o1	0	0	-17	-9	0	-6
CC(C)c1nc2oc3c(NCc4cccnc4)ncnc3c2c2c1CCC2	0	-1	-11	30*	1	-27
CC(=O)N1C=CN(C(C)=O)C(c2cn(C)c3ccccc23)C1c1cn(C)c2ccccc12 (stereo not given)	-2	-1	29	-6	-3	69*
CNC(=O)N(C1=NCC(C)(C)S1)c1ccc(F)c(Cl)c1	-1	0	12	31*	1	-16
Cc1cc(/C=N/n2cnnc2)c(C)n1-c1ccc(OCc2ccccc2F)cc1	-1	0	36	29*	-3	142*
CCc1nc2c(n1O)CCc1nonc1-2	0	-1	-13	9	-4	.
c1cn2cc(-c3ccc4c(c3)OCO4)nc2s1	.	0	4	0	-1	.
CCCCCCn1c(CN2CCN(C(=O)OCC)CC2)nc2c1c(=O)n(C)c(=O)n2C	-1	-1	-2	-2	-2	-12
COCC(=O)NC1CCN(C(=O)NCc2ccccc2)CC1	.	2	-8	-17	1	.
CN(C(=O)c1ccc(Cl)c(S(=O)(=O)N2CCOCC2)c1)c1ccccc1C(=O)O	-1	1	-3	-2	-3	-8
Cc1cccc(C)c1NC(=O)C1(N2CCN(C(=O)c3ccco3)CC2)CCCCC1	0	0	-13	-4	0	1
COc1ccc2c(c1)c1ncnc(N3CCN(Cc4ccc5c(c4)OCO5)CC3)c1n2C	-1	0	-31	-6	3	-13
O=C(CSc1nccn1-c1ccccc1)Nc1ccc2c(c1)OCO2	-2	-1	11	10	-3	-1
Cc1ccc(C(C)C)c(OCc2nc(-c3nonc3N)no2)c1	17*	0	-22	22	1	92*
O=C(CCN1CCCC1Cc1ccccc1)c1ccc2c(c1)OCCO2 (stereo not given)	-5	8.9*	.	16	-1	42
Cc1oc(-c2cccc(Cl)c2)nc1CN1CCCC(C(=O)NCCCN2CCOCC2)C1 (stereo not given)	-1	0	16	6	30*	0
COc1ccc2c(c1)c(=O)oc1c(C)c3occ(C)c3cc12	1	0	4	-6	-1	.
Cc1nc(NCc2ccco2)c(C#N)c2c1COC(C)(C)C2	0	-1	1	0	-1	-9
COc1ccccc1-c1nc(-c2ccc(Br)cc2)no1	-2	0	14	6	-4	78*
CCOc1ccc2nc(NC(=O)C3CCCN(S(=O)(=O)c4c(C)noc4C)C3)sc2c1 (stereo not given)	-1	0	14	21	-1	24
CCCCn1nnnc1SCC(=O)c1ccc(C)c(C)c1	0	0	11	4	0	84*
CC1Cc2ccccc2N1C(=O)c1cc2c(=O)n3ccccc3nc2n1C (stereo not given)	0	0	-14	39*	3	-57
O=C(NCCc1c[nH]c2ccccc12)C(F)(F)C(F)F	-1	26*	9	11	0	6
Nc1cc(OC(=O)c2cccs2)nn1S(=O)(=O)c1ccccc1	0	-1	8	-1	-3	-11
COCCN1C(=O)C(CC(=O)Nc2ccc(C(C)=O)cc2)SC1=Nc1ccccc1 (stereo not given)	-2	0	4	1	172*	-26
CCOc1ccc(-c2nnc(-c3snc(-c4ccc(F)cc4)c3N=CN(C)C)o2)cc1	0	0	4	-3	1	2
